Laboratory results: ChEMBL document CHEMBL4689842, “EUbOPEN Chemogenomics Library wave 1” (2021)

Test system: HEK-293T
Assay: Multiplex assay against HEK293T;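 on Population Tubulin-Different-Phenotype (%): share of the cells with healthy nuclei that show this phenotype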
Format: toxicity, cell-based
Details: human
How it was run: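 Per cents of healthy-nucleus cells form the tubulin, mitochondrial-mass and membrane-permeability phenotype values. Live cells were stained at seeding with Hoechst33342, BioTracker Green Microtubule Cytoskeleton Dye, MitoTracker Red and Annexin V Alexa Fluor 680. After compound addition they were imaged on a CQ1 microscope at 37°C and 5% CO2, and CellPathfinder machine-learning gating split them into Hoechst high-intensity objects or normal cells, normal cells into healthy, pyknosed or fragmented nuclei, and pyknosed cells into mitotic or apoptotic.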

[1] = 12 h, 1 µM, compound concentration 1 uM, replicate 1
[2] = 12 h, 1 µM, compound concentration 1 uM, replicate 2
[3] = 12 h, 10 µM, compound concentration 10 uM, replicate 1
[4] = 12 h, 10 µM, compound concentration 10 uM, replicate 2
[5] = 24 h, 1 µM, compound concentration 1 uM, replicate 1
[6] = 24 h, 1 µM, compound concentration 1 uM, replicate 2
[7] = 24 h, 10 µM, compound concentration 10 uM, replicate 1
[8] = 24 h, 10 µM, compound concentration 10 uM, replicate 2
[9] = 48 h, 1 µM, compound concentration 1 uM, replicate 1
[10] = 48 h, 1 µM, compound concentration 1 uM, replicate 2
[11] = 48 h, 10 µM, compound concentration 10 uM, replicate 1
[12] = 48 h, 10 µM, compound concentration 10 uM, replicate 2

CC[C@H](C)C(=O)O[C@H]1C[C@@H](C)C=C2C=C[C@H](C)[C@H](CC[C@@H]3C[C@@H](O)CC(=O)O3)[C@H]21 [LOVASTATIN]
Population Apoptotic (%) [1]: 48% | Population Fragmented Nuclei (%) [1]: 22% | Population Healthy Nuclei (%) [1]: 16% | Population Hoechst High Intensity Objects (%) [1]: 14% | Population Mitochondria Different-Phenotype (%) [1]: 68% | Population Mitotic Cells (%) [1]: 51% | Population Normal (%) [1]: 85% | Population Pyknosed Nuclei (%) [1]: 60% | Population Tubulin-Different-Phenotype (%) [1]: 28% | Total Cell Count [1]: 174 | Population Apoptotic (%) [2]: 7% | Population Fragmented Nuclei (%) [2]: 4% | Population Healthy Nuclei (%) [2]: 44% | Population Hoechst High Intensity Objects (%) [2]: 4% | Population Membrane Permeable-Phenotype (%) [2]: 4% | Population Mitochondria Different-Phenotype (%) [2]: 11% | Population Mitotic Cells (%) [2]: 92% | Population Normal (%) [2]: 95% | Population Pyknosed Nuclei (%) [2]: 50% | Population Tubulin-Different-Phenotype (%) [2]: 9% | Total Cell Count [2]: 227 | Population Apoptotic (%) [3]: 47% | Population Fragmented Nuclei (%) [3]: 8% | Population Healthy Nuclei (%) [3]: 33% | Population Hoechst High Intensity Objects (%) [3]: 14% | Population Membrane Permeable-Phenotype (%) [3]: 1% | Population Mitochondria Different-Phenotype (%) [3]: 89% | Population Mitotic Cells (%) [3]: 52% | Population Normal (%) [3]: 85% | Population Pyknosed Nuclei (%) [3]: 57% | Population Tubulin-Different-Phenotype (%) [3]: 39% | Total Cell Count [3]: 341 | Population Apoptotic (%) [4]: 10% | Population Fragmented Nuclei (%) [4]: 5% | Population Healthy Nuclei (%) [4]: 45% | Population Hoechst High Intensity Objects (%) [4]: 3% | Population Membrane Permeable-Phenotype (%) [4]: 4% | Population Mitochondria Different-Phenotype (%) [4]: 21% | Population Mitotic Cells (%) [4]: 89% | Population Normal (%) [4]: 96% | Population Pyknosed Nuclei (%) [4]: 49% | Population Tubulin-Different-Phenotype (%) [4]: 16% | Total Cell Count [4]: 266 | Population Apoptotic (%) [5]: 50% | Population Fragmented Nuclei (%) [5]: 30% | Population Healthy Nuclei (%) [5]: 16% | Population Hoechst High Intensity Objects (%) [5]: 19% | Population Membrane Permeable-Phenotype (%) [5]: 4% | Population Mitochondria Different-Phenotype (%) [5]: 52% | Population Mitotic Cells (%) [5]: 50% | Population Normal (%) [5]: 80% | Population Pyknosed Nuclei (%) [5]: 52% | Population Tubulin-Different-Phenotype (%) [5]: 32% | Total Cell Count [5]: 192 | Population Apoptotic (%) [6]: 8% | Population Fragmented Nuclei (%) [6]: 3% | Population Healthy Nuclei (%) [6]: 65% | Population Hoechst High Intensity Objects (%) [6]: 3% | Population Membrane Permeable-Phenotype (%) [6]: 6% | Population Mitochondria Different-Phenotype (%) [6]: 13% | Population Mitotic Cells (%) [6]: 91% | Population Normal (%) [6]: 96% | Population Pyknosed Nuclei (%) [6]: 30% | Population Tubulin-Different-Phenotype (%) [6]: 20% | Total Cell Count [6]: 287 | Population Apoptotic (%) [7]: 38% | Population Fragmented Nuclei (%) [7]: 12% | Population Healthy Nuclei (%) [7]: 37% | Population Hoechst High Intensity Objects (%) [7]: 17% | Population Membrane Permeable-Phenotype (%) [7]: 1% | Population Mitochondria Different-Phenotype (%) [7]: 73% | Population Mitotic Cells (%) [7]: 61% | Population Normal (%) [7]: 82% | Population Pyknosed Nuclei (%) [7]: 50% | Population Tubulin-Different-Phenotype (%) [7]: 37% | Total Cell Count [7]: 349 | Population Apoptotic (%) [8]: 14% | Population Fragmented Nuclei (%) [8]: 4% | Population Healthy Nuclei (%) [8]: 57% | Population Hoechst High Intensity Objects (%) [8]: 4% | Population Membrane Permeable-Phenotype (%) [8]: 6% | Population Mitochondria Different-Phenotype (%) [8]: 17% | Population Mitotic Cells (%) [8]: 85% | Population Normal (%) [8]: 95% | Population Pyknosed Nuclei (%) [8]: 37% | Population Tubulin-Different-Phenotype (%) [8]: 20% | Total Cell Count [8]: 320 | Population Apoptotic (%) [9]: 49% | Population Fragmented Nuclei (%) [9]: 29% | Population Healthy Nuclei (%) [9]: 28% | Population Hoechst High Intensity Objects (%) [9]: 15% | Population Membrane Permeable-Phenotype (%) [9]: 2% | Population Mitochondria Different-Phenotype (%) [9]: 42% | Population Mitotic Cells (%) [9]: 50% | Population Normal (%) [9]: 84% | Population Pyknosed Nuclei (%) [9]: 41% | Population Tubulin-Different-Phenotype (%) [9]: 40% | Total Cell Count [9]: 205 | Population Apoptotic (%) [10]: 3% | Population Fragmented Nuclei (%) [10]: 6% | Population Healthy Nuclei (%) [10]: 81% | Population Hoechst High Intensity Objects (%) [10]: 3% | Population Membrane Permeable-Phenotype (%) [10]: 7% | Population Mitochondria Different-Phenotype (%) [10]: 4% | Population Mitotic Cells (%) [10]: 96% | Population Normal (%) [10]: 96% | Population Pyknosed Nuclei (%) [10]: 11% | Population Tubulin-Different-Phenotype (%) [10]: 20% | Total Cell Count [10]: 588 | Population Apoptotic (%) [11]: 42% | Population Fragmented Nuclei (%) [11]: 17% | Population Healthy Nuclei (%) [11]: 37% | Population Hoechst High Intensity Objects (%) [11]: 19% | Population Membrane Permeable-Phenotype (%) [11]: 2% | Population Mitochondria Different-Phenotype (%) [11]: 46% | Population Mitotic Cells (%) [11]: 57% | Population Normal (%) [11]: 80% | Population Pyknosed Nuclei (%) [11]: 45% | Population Tubulin-Different-Phenotype (%) [11]: 39% | Total Cell Count [11]: 384 | Population Apoptotic (%) [12]: 8% | Population Fragmented Nuclei (%) [12]: 5% | Population Healthy Nuclei (%) [12]: 72% | Population Hoechst High Intensity Objects (%) [12]: 4% | Population Membrane Permeable-Phenotype (%) [12]: 6% | Population Mitochondria Different-Phenotype (%) [12]: 5% | Population Mitotic Cells (%) [12]: 91% | Population Normal (%) [12]: 95% | Population Pyknosed Nuclei (%) [12]: 21% | Population Tubulin-Different-Phenotype (%) [12]: 24% | Total Cell Count [12]: 484
